# Experimental data of several laboratories.
# Protocols differ between the studies behind these lines.
# Organism: Staphylococcus epidermidis
Structure (SMILES),effect on,technique,strain,time,notes,measurement,value
Cc1ccc2[nH]c3c(c2c1)CCCC3NCCc1ccc(Br)cc1 (centres unmarked),microbial growth,broth dilution,MRSE,,,MIC,4 µg/mL
Cc1c(NN=C(C#N)C2=NC(=O)CS2)c(=O)n(-c2ccccc2)n1C,microbial killing,broth dilution,,,,MBC,1 µg/mL
Cc1ccc2[nH]c3c(c2c1)CCCC3NCCc1ccc(O)cc1 (centres unmarked),microbial growth,broth dilution,MRSE,,,MIC,16 µg/mL
CN[C@H](CC(C)C)C(=O)N[C@H]1C(=O)N[C@@H](CC(N)=O)C(=O)N[C@H]2C(=O)N[C@H]3C(=O)N[C@H](C(=O)N[C@H](C(=O)O)c4cc(O)cc(O)c4-c4cc3ccc4O)[C@H](O)c3ccc(c(Cl)c3)Oc3cc2cc(c3O[C@@H]2O[C@H](CO)[C@@H](O)[C@H](O)[C@H]2O[C@H]2C[C@](C)(N)[C@H](O)[C@H](C)O2)Oc2ccc(cc2Cl)[C@H]1O,microbial growth,broth dilution,12228,,,MIC,0.78 µM
CCCCCCCCCC(=O)N[C@@H](Cc1c[nH]c2ccccc12)C(=O)N[C@H](CC(N)=O)C(=O)N[C@@H](CC(=O)O)C(=O)N[C@@H]1C(=O)NCC(=O)N[C@@H](CCCN)C(=O)N[C@@H](CC(=O)O)C(=O)N[C@H](C)C(=O)N[C@@H](CC(=O)O)C(=O)NCC(=O)N[C@H](CO)C(=O)N[C@@H]([C@H](C)CC(=O)O)C(=O)N[C@@H](CC(=O)c2ccccc2N)C(=O)O[C@@H]1C,microbial growth,broth dilution,ATCC35984,,drug-resistant strain,MIC,1 µg/mL
CN[C@H](CC(C)C)C(=O)N[C@H]1C(=O)N[C@@H](CC(N)=O)C(=O)N[C@H]2C(=O)N[C@H]3C(=O)N[C@H](C(=O)N[C@H](C(=O)O)c4cc(O)cc(O)c4-c4cc3ccc4O)[C@H](O)c3ccc(c(Cl)c3)Oc3cc2cc(c3O[C@@H]2O[C@H](CO)[C@@H](O)[C@H](O)[C@H]2O[C@H]2C[C@](C)(N)[C@H](O)[C@H](C)O2)Oc2ccc(cc2Cl)[C@H]1O,microbial growth,,ATCC14990,,,MIC,0.5 µg/mL
CCCCCC/C=C\CCCCCCCCCc1cc(O)cc(O)c1,microbial growth,broth dilution,ATCC35984,,drug-resistant strain,MIC,> 64 µg/mL
CN[C@H](CC(C)C)C(=O)N[C@H]1C(=O)N[C@@H](CC(N)=O)C(=O)N[C@H]2C(=O)N[C@H]3C(=O)N[C@H](C(=O)N[C@H](C(=O)O)c4cc(O)cc(O)c4-c4cc3ccc4O)[C@H](O)c3ccc(c(Cl)c3)Oc3cc2cc(c3O[C@@H]2O[C@H](CO)[C@@H](O)[C@H](O)[C@H]2O[C@H]2C[C@](C)(N)[C@H](O)[C@H](C)O2)Oc2ccc(cc2Cl)[C@H]1O,microbial growth,broth dilution,12228,16 h,,MIC,1.56 µM
